Consider 17 compounds from ChEMBL document CHEMBL1151848, “Aryl nucleoside H-phosphonates. Part 16: synthesis and anti-HIV-1 activity of di-aryl nucleoside phosphotriesters” (Bioorg Med Chem, 2009).

Series [1] relates to Human immunodeficiency virus 1. Nature of the series: Antiviral activity against MDR1-resistant HIV1 infected in human MT4 cells assessed as protection from virus-induced cytopathogenicity after 4 days by MTT assay. The class given is functional, organism-based. Particulars: Human immunodeficiency virus 1, MT4, 96 h. In short, it runs like this: (§1)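 MT-4 cells, acutely infected at m.o.i. 0.01, were used to read inhibition of HIV-1-induced cytopathogenicity. Compounds were made as 100 mM DMSO stocks and diluted in culture medium. Viability was read by MTT. EC50 is the concentration giving 50% protection, as the mean (+SD) of three independent determinations.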
On the technique in general: Protection from cytopathic effect is a common read-out in antiviral testing.

In series [2] the test system is Human immunodeficiency virus 1. The series is described as follows: Antiviral activity against efavirenz-resistant HIV1 infected in human MT4 cells assessed as protection from virus-induced cytopathogenicity after 4 days by MTT assay. It counts as functional, organism-based. The conditions noted are these: Human immunodeficiency virus 1, MT4, 96 h. In short, it runs like this: as §1

A short description of series [3]: Cytotoxicity against human MT4 cells after 96 hrs by MTT assay. The class given is cell-based. In short, it runs like this: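 Exponentially growing mock-infected MT-4 cells were seeded at 1 × 10⁵ cells/ml in RPMI-1640 with 10% FCS, penicillin G and streptomycin. They were incubated with serial compound dilutions at 37 °C in humidified 5% CO₂, and viability was read by MTT after 96 h. CC50 is the concentration reducing viability by 50%, as the mean of three independent determinations.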

Series [4] can be described thus: Selectivity index, ratio of CC50 for human MT4 cells to EC50 for HIV1 3B. It counts as toxicity, cell-based. Particulars: read-out: Ratio CC50/EC50.
The test system of series [5] is Human immunodeficiency virus 1. The series is described as follows: Antiviral activity against HIV1 3B infected in human MT4 cells assessed as protection from virus-induced cytopathogenicity after 4 days by MTT assay. It counts as functional, organism-based. Particulars: Human immunodeficiency virus 1, 3B, MT4, 96 h. In short, it runs like this: as §1
In series [6] the test system is Human immunodeficiency virus 1. Nature of the series: Antiviral activity against non-nucleoside reverse transcriptase inhibitor-resistant HIV1 bearing reverse transcriptase A17 (K103N, Y181C) mutation infected in human MT4 cells assessed as protection from virus-induced cytopathogenicity after 4 days by MTT assay. The class given is functional, organism-based. Particulars: Human immunodeficiency virus 1, MT4, 96 h. In short, it runs like this: as §1

For series [7], the system named is Human immunodeficiency virus 1. Nature of the series: Antiviral activity against non-nucleoside reverse transcriptase inhibitor-resistant HIV1 bearing reverse transcriptase N119 (Y181C) mutation infected in human MT4 cells assessed as protection from virus-induced cytopathogenicity after 4 days by MTT assay. It counts as functional, organism-based. The conditions noted are these: Human immunodeficiency virus 1, MT4, 96 h. In a few lines: as §1

Series [8] has as its system Human immunodeficiency virus 1. The series is described as follows: Antiviral activity against azidothymidine-resistant HIV1 infected in human MT4 cells assessed as protection from virus-induced cytopathogenicity after 4 days by MTT assay. It counts as functional, organism-based. The conditions noted are these: Human immunodeficiency virus 1, MT4, 96 h. In short, it runs like this: as §1

Series [9] can be described thus: Chemical stability assessed as chemical hydrolysis half life in RPMI-1640 culture medium by HPLC analysis. It counts as physicochemical. In a few lines: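 Chemical hydrolysis of the compounds was followed in RPMI-1640 medium alone.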

Each structure is given as a SMILES string.

For `Cc1cn([C@H]2C[C@H](N=[N+]=[N-])[C@@H](COP(=O)(Oc3ccc(Br)cc3)Oc3cccnc3)O2)c(=O)[nH]c1=O` (stereo partly drawn), the EC50 (in general, the concentration needed to bring the measured effect to its halfway point) was found to be 500 nM in series [1]; 20 nM in series [2]; 30 nM in series [5]; 10 nM in [6]; 50 nM in series [7]; 1800 nM in series [8]. Also, in series [3], the CC50 – broadly, the concentration at which the toxic effect on the cells reaches its halfway point – at 96 h is 94000 nM. The selectivity ratio in [4] came to 3130. Also, the half-life (usually the time in which the quantity being followed falls by half) in [9] is 44.3 h.

`O=c1ccn([C@H]2CC[C@@H](CO)O2)c(=O)[nH]1` registered a CC50 at 96 h in series [3] of over 100000 nM. The EC50 in series [5] is over 100000 nM.

On to `Cc1ccc(OP(=O)(OC[C@H]2O[C@@H](n3cc(C)c(=O)[nH]c3=O)C[C@@H]2N=[N+]=[N-])Oc2ccc(C)nc2)cn1`, for which the EC50 in [1] came to 400 nM; in series [2] it was 30 nM; in series [5], 40 nM; in [6], 10 nM; in series [7], 50 nM; in [8] it was 800 nM. In series [3], this compound showed a CC50 at 96 h of over 100000 nM. The selectivity ratio in series [4] is over 2500. In addition, the half-life in [9] worked out at 21.4 h.

In the case of `Cc1cn([C@H]2C[C@H](N=[N+]=[N-])[C@@H](COP(=O)(Oc3ccccc3)Oc3ccncc3)O2)c(=O)[nH]c1=O` (stereo partly drawn), the EC50 in [1] amounted to 100 nM; in [2], 10 nM; in series [5], 10 nM; in [6] it was 8 nM; in series [7], 10 nM; in series [8] it was 400 nM. The compound also displayed a CC50 at 96 h in series [3] of over 100000 nM. In addition, in [4], the selectivity ratio is over 10000. Further, the half-life in series [9] stood at 12.8 h.

As to `O=c1ccn([C@H]2CC[C@@H](COP(=O)(Oc3ccncc3)Oc3cccnc3)O2)c(=O)[nH]1` (stereo partly drawn), the EC50 in [1] is at least 100000 nM; in series [2], 7000 nM; in series [5] it was 14000 nM; in series [6] it was 5000 nM; in series [7], 9000 nM; in [8], over 100000 nM. In series [3], this compound returned a CC50 at 96 h of over 100000 nM. The selectivity ratio in series [4] was over 7. Also, the half-life in series [9] was found to be 7 h.

In series [3], `Nc1ncnc2c1ncn2[C@H]1CC[C@@H](CO)O1` yielded a CC50 at 96 h of over 100000 nM. Besides, the selectivity ratio in [4] is over 19. In addition, in [5], the EC50 is 5200 nM.

Take `Cc1cn([C@H]2C[C@H](N=[N+]=[N-])[C@@H](CO)O2)c(=O)[nH]c1=O` [ZIDOVUDINE]: the EC50 turned out to be 100 nM in series [1]; 10 nM in [2]; 10 nM in series [6]; 10 nM in series [7]; 600 nM in series [8]. Moreover, half-maximal cytotoxicity in [3] (CC50 at 96 h) was put at 60000 nM. For the same compound, the selectivity ratio in [4] is over 6000.

Turning to `Cc1cn([C@H]2C[C@H](N=[N+]=[N-])[C@@H](COP(=O)(Oc3ccc(C#N)cc3)Oc3cccnc3)O2)c(=O)[nH]c1=O` (stereo partly drawn), the EC50 came to 300 nM in [1]; 30 nM in series [2]; 20 nM in series [5]; 9 nM in series [6]; 20 nM in series [7]; 800 nM in series [8]. In addition, the CC50 at 96 h in series [3] was 58000 nM. The selectivity ratio in series [4] turned out to be 2900. Besides, the half-life in series [9] stood at 2.88 h.

Turning to `Cc1cn([C@H]2C[C@H](N=[N+]=[N-])[C@@H](COP(=O)(Oc3cccnc3)Oc3ccc(Cl)cc3Cl)O2)c(=O)[nH]c1=O` (stereo partly drawn), the EC50 was found to be 100 nM in [1]; 10 nM in [2]; 10 nM in series [5]; 8 nM in series [6]; 10 nM in [7]; 400 nM in series [8]. In series [3], the CC50 at 96 h was over 100000 nM. Moreover, the selectivity ratio in series [4] was over 10000. Further, in series [9], the half-life was found to be 6.6 h.

As for `Cc1cn([C@H]2C[C@H](N=[N+]=[N-])[C@@H](COP(=O)(Oc3ccccc3)Oc3cccnc3)O2)c(=O)[nH]c1=O` (stereo partly drawn), the EC50 in [1] came out at 500 nM; in series [2] it was 30 nM; in series [5], 50 nM; in [6] it was 20 nM; in [7], 40 nM; in [8] it was 2300 nM. The same compound registered a CC50 at 96 h in series [3] of over 100000 nM. Also, the selectivity ratio in [4] was over 2000. Besides, the half-life in [9] was found to be 50.2 h.

As for `Cc1ncccc1OP(=O)(OC[C@H]1O[C@@H](n2cc(C)c(=O)[nH]c2=O)C[C@@H]1N=[N+]=[N-])Oc1cccnc1C`, the EC50 in series [1] was 200 nM; in series [2], 20 nM; in [5], 20 nM; in series [6], 10 nM; in series [7], 30 nM; in series [8], 800 nM. Also, the CC50 at 96 h in [3] was over 100000 nM. For the same compound, in series [4], the selectivity ratio is over 5000. Besides, in series [9], the half-life was determined as 17.2 h.

On to `Cc1cn([C@H]2C[C@H](N=[N+]=[N-])[C@@H](COP(=O)(Oc3cccnc3)Oc3cccnc3)O2)c(=O)[nH]c1=O`, for which the EC50 in series [1] was determined as 100 nM; in series [2], 10 nM; in series [5], 10 nM; in [6], 3 nM; in series [7] it was 10 nM; in series [8], 700 nM. The compound further displayed a CC50 at 96 h in [3] of over 100000 nM. Moreover, in [4], the selectivity ratio was over 10000. The half-life in series [9] came to 4.92 h.

Regarding `Cc1ccc(OP(=O)(OC[C@H]2O[C@@H](n3cc(C)c(=O)[nH]c3=O)C[C@@H]2N=[N+]=[N-])Oc2ccccc2)cn1` (stereo partly drawn), the EC50 in series [1] is 1600 nM; in [2], 70 nM; in series [5], 90 nM; in series [6], 40 nM; in series [7], 80 nM; in [8], 7000 nM. In series [3], this compound had a CC50 at 96 h of over 100000 nM. Further, in [4], the selectivity ratio is over 1110. Further, the half-life in [9] came out at 44.4 h.

In the case of `Cc1ncccc1OP(=O)(OC[C@H]1O[C@@H](n2cc(C)c(=O)[nH]c2=O)C[C@@H]1N=[N+]=[N-])Oc1ccccc1` (stereo partly drawn), the concentration giving a half-maximal response (EC50) in [1] came to 1600 nM; in [2], 90 nM; in [5], 100 nM; in series [6], 60 nM; in series [7] it was 80 nM; in [8], 4700 nM. This compound registered a CC50 at 96 h in [3] of over 100000 nM. For the same compound, the selectivity ratio in series [4] was over 1000. In addition, the half-life in series [9] is 82.5 h.

For `Nc1ncnc2c1ncn2[C@H]1CC[C@@H](COP(=O)(Oc2ccccc2)Oc2cccnc2)O1` (stereo partly drawn), the EC50 in series [1] amounted to 50000 nM; in series [2] it was 16000 nM; in [5], 23000 nM; in series [6] it was 7000 nM; in series [7], 30000 nM; in [8], 42000 nM. In series [3], this compound yielded a CC50 at 96 h of over 100000 nM. In series [4], the selectivity ratio was over 4. In series [9], the half-life was found to be 88.8 h.

For the compound `Cc1cn([C@H]2C[C@H](N=[N+]=[N-])[C@@H](COP(=O)(Oc3ccc(Cl)cc3)Oc3cccnc3)O2)c(=O)[nH]c1=O` (stereo partly drawn), the EC50 in series [1] amounted to 700 nM; in series [2], 10 nM; in series [5], 30 nM; in series [6], 10 nM; in series [7] it was 40 nM; in series [8], 1900 nM. This compound also yielded a CC50 at 96 h in series [3] of at least 100000 nM. Besides, in series [4], the selectivity ratio was over 3330. Further, the half-life in series [9] was 55 h.

In the case of `O=c1ccn([C@H]2CC[C@@H](COP(=O)(Oc3ccccc3)Oc3ccncc3)O2)c(=O)[nH]1` (stereo partly drawn), the EC50 in series [1] came to 38000 nM; in series [2], 2000 nM; in series [5], 3000 nM; in series [6] it was 2000 nM; in series [7], 4000 nM; in series [8] it was 60000 nM. The compound also had a CC50 at 96 h in series [3] of over 100000 nM. In addition, in [4], the selectivity ratio is over 33. For the same compound, in series [9], the half-life turned out to be 26.8 h.
